Laboratory results as given in ChEMBL document CHEMBL1136761 (J Med Chem, 2003).
pKi: −log10 of the molar value.

Experiments:
[1] = molecular target: Monoamine transporters; serotonin & dopamine (Rattus norvegicus) (UniProt P31652+P23977); assay: Ratio between affinities at the rat dopamine and serotonin transporters.; format: protein assay
Method in brief: (§1)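 Binding was measured by competition against [125I]RTI-55 at DAT and SERT, and affinities were reported as Ki values. The selectivity ratio is SERT Ki divided by DAT Ki. Other conditions follow a cited earlier method.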

[2] = molecular target: T1, Sodium-dependent serotonin transporter (Rattus norvegicus, UniProt P31652); assay: Affinity at rat serotonin transporter using [125I]RTI-55 displacement.; method in brief: as §1
T1 sequence (P31652 whole entry): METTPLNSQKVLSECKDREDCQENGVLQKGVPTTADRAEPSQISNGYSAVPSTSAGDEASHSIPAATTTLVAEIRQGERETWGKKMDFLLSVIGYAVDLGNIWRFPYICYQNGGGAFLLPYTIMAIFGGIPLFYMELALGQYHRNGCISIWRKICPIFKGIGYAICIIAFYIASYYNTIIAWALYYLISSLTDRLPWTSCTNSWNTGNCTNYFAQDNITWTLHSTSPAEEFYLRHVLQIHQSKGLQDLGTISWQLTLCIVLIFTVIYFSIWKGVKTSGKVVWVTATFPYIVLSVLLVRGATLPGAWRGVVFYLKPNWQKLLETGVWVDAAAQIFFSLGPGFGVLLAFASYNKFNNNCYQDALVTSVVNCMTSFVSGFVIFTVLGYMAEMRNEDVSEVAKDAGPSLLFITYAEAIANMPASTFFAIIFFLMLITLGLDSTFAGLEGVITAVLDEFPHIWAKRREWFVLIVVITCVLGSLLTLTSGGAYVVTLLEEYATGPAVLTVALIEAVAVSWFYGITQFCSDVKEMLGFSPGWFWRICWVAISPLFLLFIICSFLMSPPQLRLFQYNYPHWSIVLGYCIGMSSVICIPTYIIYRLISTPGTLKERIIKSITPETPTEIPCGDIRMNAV

[3] = molecular target: T2, Sodium-dependent dopamine transporter (Rattus norvegicus, UniProt P23977); assay: Affinity at rat dopamine transporter using [125I]RTI-55 displacement.; method in brief: as §1
T2 sequence (P23977 whole entry): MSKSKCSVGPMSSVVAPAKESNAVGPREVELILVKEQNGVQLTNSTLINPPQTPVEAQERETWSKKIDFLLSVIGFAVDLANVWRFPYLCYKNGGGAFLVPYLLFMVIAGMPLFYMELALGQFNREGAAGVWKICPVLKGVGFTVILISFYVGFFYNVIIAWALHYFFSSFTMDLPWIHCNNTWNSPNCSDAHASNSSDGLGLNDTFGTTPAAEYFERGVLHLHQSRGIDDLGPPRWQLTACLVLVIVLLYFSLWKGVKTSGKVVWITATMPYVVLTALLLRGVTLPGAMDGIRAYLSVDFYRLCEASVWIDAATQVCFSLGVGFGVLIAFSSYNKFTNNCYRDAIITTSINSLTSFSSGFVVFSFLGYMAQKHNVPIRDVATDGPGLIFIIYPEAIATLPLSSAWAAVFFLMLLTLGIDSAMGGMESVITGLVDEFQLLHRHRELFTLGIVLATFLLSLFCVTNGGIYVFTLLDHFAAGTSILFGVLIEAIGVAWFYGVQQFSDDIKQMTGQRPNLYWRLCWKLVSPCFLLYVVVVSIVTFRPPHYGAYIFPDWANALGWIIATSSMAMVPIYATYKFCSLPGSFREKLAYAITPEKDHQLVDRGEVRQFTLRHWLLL

[4] = molecular target: T1, Sodium-dependent serotonin transporter; assay: Inhibition of [3H]5-HT uptake at the rat serotonin transporter.
[5] = molecular target: Norepinephrine transporter (Rattus norvegicus, UniProt Q9WTR4); assay: Inhibition of [3H]norepinephrine uptake at the rat norepinephrine transporter.
Sequence of Norepinephrine transporter (Q9WTR4 whole entry): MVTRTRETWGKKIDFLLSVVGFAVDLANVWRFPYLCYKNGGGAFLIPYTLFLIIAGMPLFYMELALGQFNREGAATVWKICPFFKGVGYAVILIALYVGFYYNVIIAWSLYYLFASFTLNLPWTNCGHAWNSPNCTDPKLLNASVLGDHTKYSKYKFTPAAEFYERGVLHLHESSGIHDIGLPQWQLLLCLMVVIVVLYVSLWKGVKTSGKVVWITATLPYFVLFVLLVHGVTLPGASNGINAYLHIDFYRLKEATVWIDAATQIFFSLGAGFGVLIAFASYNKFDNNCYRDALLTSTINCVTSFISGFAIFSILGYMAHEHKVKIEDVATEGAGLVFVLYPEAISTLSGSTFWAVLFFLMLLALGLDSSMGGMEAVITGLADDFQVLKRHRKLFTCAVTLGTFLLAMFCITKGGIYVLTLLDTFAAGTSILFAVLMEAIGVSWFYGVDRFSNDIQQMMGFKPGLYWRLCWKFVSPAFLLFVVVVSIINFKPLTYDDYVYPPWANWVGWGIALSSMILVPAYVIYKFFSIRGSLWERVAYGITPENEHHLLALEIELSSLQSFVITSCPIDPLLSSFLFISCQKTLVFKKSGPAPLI

[6] = molecular target: T2, Sodium-dependent dopamine transporter; assay: Inhibition of [3H]dopamine uptake via rat dopamine transporter.
[7] = Ratio between the inhibition of serotonin and dopamine uptake.
[8] = Ratio between the inhibition of norepinephrine and dopamine uptake.

Sequence of Monoamine transporters; serotonin & dopamine (Rattus norvegicus) (P23977 whole entry, looked up): as the sequence (P23977 whole entry) above
Sequence of Monoamine transporters; serotonin & dopamine (Rattus norvegicus) (P31652 whole entry, looked up): as the sequence (P31652 whole entry) above

For `N#Cc1ccc(CN2CCC(CCOC(c3ccccc3)c3ccccc3)CC2)cc1`, the Ratio [1] was 390, the pKi [2] was 5.65 and the pKi [3] was 8.24.
With `Cc1ccc(CN2CCC(CCOC(c3ccc(F)cc3)c3ccc(F)cc3)CC2)cc1` the Ratio [1] was 42, the pKi [2] was 6.62 and the pKi [3] was 8.24.
`Fc1ccc(C(OCCC2CCN(Cc3ccc(Br)cc3)CC2)c2ccc(F)cc2)cc1` gave a Ratio [1] of 181, a pKi [2] of 6.70 and a pKi [3] of 8.96.
`Ic1ccc(CN2CCC(CCOC(c3ccccc3)c3ccccc3)CC2)cc1` showed a Ratio [1] of 63, a pKi [4] of 5.59 and a pKi [5] of 6.32. The pKi [6] was 8.29, the pKi [2] was 6.34 and the pKi [3] was 8.14. It also gave a Ratio [7] of 500 and a Ratio [8] of 93.
`N#Cc1ccc(CN2CCC(CCOC(c3ccc(F)cc3)c3ccc(F)cc3)CC2)cc1` gave a Ratio [1] of 505, a pKi [2] of 6.22 and a pKi [3] of 8.92.
Work on `Fc1ccc(CN2CCC(CCOC(c3ccc(F)cc3)c3ccc(F)cc3)CC2)cc1` yielded a Ratio [1] of 107, a pKi [4] of 6.22 and a pKi [5] of 6.19. The pKi [6] was 8.42, the pKi [2] was 6.61 and the pKi [3] was 8.64.
`O=[N+]([O-])c1ccc(CN2CCC(CCOC(c3ccccc3)c3ccccc3)CC2)cc1` showed a Ratio [1] of 859, a pKi [4] of 5.45 and a pKi [5] of 6.68. It also gave a pKi [6] of 8.57, a pKi [2] of 5.67 and a pKi [3] of 8.60.
In the case of `Fc1ccc(C(OCCC2CCN(Cc3ccc4ccccc4c3)CC2)c2ccc(F)cc2)cc1`, the pKi [4] was 6.64, the pKi [5] was 7.03 and the pKi [6] was 8.14. The pKi [2] was 7.06 and the pKi [3] was 9.15.
For `O=[N+]([O-])c1ccc(CN2CCC(CCOC(c3ccc(F)cc3)c3ccc(F)cc3)CC2)cc1`, the Ratio [1] was 323, the pKi [4] was 5.81 and the pKi [5] was 6.64. For the same molecule, the pKi [6] was 8.16, the pKi [2] was 6.41 and the pKi [3] was 8.92.
`Fc1ccc(C(OCCC2CCN(Cc3ccc(C(F)(F)F)cc3)CC2)c2ccc(F)cc2)cc1` showed a Ratio [1] of 402, a pKi [2] of 6.35 and a pKi [3] of 8.96.
With `Brc1ccc(CN2CCC(CCOC(c3ccccc3)c3ccccc3)CC2)cc1` the Ratio [1] was 154, the pKi [4] was 5.88 and the pKi [5] was 6.27. It also gave a pKi [6] of 8.28, a pKi [2] of 6.01 and a pKi [3] of 8.19.
In the case of `Clc1ccc(CN2CCC(CCOC(c3ccccc3)c3ccccc3)CC2)cc1`, the Ratio [1] was 140, the pKi [2] was 6.27 and the pKi [3] was 8.42.
For `Fc1ccc(C(OCCC2CCN(Cc3ccc(I)cc3)CC2)c2ccc(F)cc2)cc1`, the Ratio [1] was 98, the pKi [4] was 5.99 and the pKi [5] was 6.26. The pKi [6] was 7.87, the pKi [2] was 6.69 and the pKi [3] was 8.68.
Work on `COc1ccc(CN2CCC(CCOC(c3ccc(F)cc3)c3ccc(F)cc3)CC2)cc1` yielded a Ratio [1] of 34, a pKi [2] of 6.58 and a pKi [3] of 8.10.
With `COc1ccccc1CN1CCC(CCOC(c2ccc(F)cc2)c2ccc(F)cc2)CC1` the Ratio [1] was 4, the pKi [2] was 6.61 and the pKi [3] was 7.20.
In the case of `FC(F)(F)c1ccc(CN2CCC(CCOC(c3ccccc3)c3ccccc3)CC2)cc1`, the Ratio [1] was 648, the pKi [2] was 5.64 and the pKi [3] was 8.46.
With `Fc1ccc(C(OCCC2CCN(Cc3cccc4ccccc34)CC2)c2ccc(F)cc2)cc1` the Ratio [1] was 23, the pKi [2] was 6.43 and the pKi [3] was 7.80.
Work on `Fc1ccc(C(OCCC2CCN(Cc3ccccc3)CC2)c2ccc(F)cc2)cc1` yielded a Ratio [1] of 17, a pKi [2] of 6.77 and a pKi [3] of 8.00.
Molecule `COc1cccc(CN2CCC(CCOC(c3ccc(F)cc3)c3ccc(F)cc3)CC2)c1` has a Ratio [1] of 12, a pKi [2] of 6.79 and a pKi [3] of 7.88.
With `Fc1ccc(CN2CCC(CCOC(c3ccccc3)c3ccccc3)CC2)cc1` the Ratio [1] was 177, the pKi [2] was 6.04 and the pKi [3] was 8.29.
For `Fc1ccc(C(OCCC2CCN(Cc3ccc(Cl)cc3)CC2)c2ccc(F)cc2)cc1`, the Ratio [1] was 198, the pKi [2] was 6.62 and the pKi [3] was 8.92.
